Compounds with a hit are over-represented: about 2.1% of the library has one in this group of screens.
EWS-Fli inh – EWS/Fli transcriptional activity inhibition | hit rate 0.67% among 350,000 | A673 NR0B1-luciferase reporter, viability-normalised | inhibition, % at 12.6 µM | AID 651661;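 active = mean inhibition of at least 50% after viability correction, with every replicate also passing that limit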;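 also: firefly luciferase signal divided by Alamar Blue viability fluorescence both relative to DMSO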
PAX8 reporter – PAX8 transcriptional activity inhibition; RMG-I TPO-luciferase reporter, SteadyGlo, 24 h; hit rate 1.2% among 360,000; AID 652154; inhibition, % at 12.6 µM;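 active = mean replicate inhibition at least 60% with every replicate also reaching 60%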;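 also: luciferase light reporting Pax8 driven TPO promoter activity; plate controls were median of neutral control wells for no effect and mitoxantrone controls for full effect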
Xi reactivation – X-chromosome reactivation activator. XiGFP mouse fibroblasts, % GFP-positive cells imaging, 3 d; cells co-treated with 5-aza-dC sensitizer; scaled so ellipticine positive control = 100%. activation, % at 7.58 µM. hit rate 0.055% among 360,000. AID 743238;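 active = mean normalized replicate activation at least 10% and every replicate at or above 10%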;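 also: 0% = median of on-plate neutral control wells and 100% = ellipticine 6 µM median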
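Material: XiGFP fibroblasts, SV40-immortalized. Buffer or medium: DMEM plus 5-aza-dC sensitizer. Compound: single concentration per compound, delivered by pin transfer. Times: 3 days compound exposure. Controls: ellipticine 6 µM.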
INS-1E GSIS act – GLuc luminescence reporter in INS-1E cells, primary screen for activators of glucose-dependent secretion of insulin; INS-1E GLuc reporter insulin secretion, 2-3 h; activation, % at 16.6 µM; hit rate 0.61% among 370,000; AID 743287;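 active = lowest replicate activation of at least 40%, so every replicate reaches that level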;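 also: 0% = median of neutral control wells and 100% = median of IBMX positive control wells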
MLL AF4-AF9 inh – blocks AF4 peptide binding to human AF9 | P42568 | AlphaScreen, biotin-AF4 peptide binding to FLAG-AF9 | inhibition, % at 10 µM | hit rate 0.47% among 350,000 | AID 651704;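 active = every replicate reaching a set inhibition limit, whatever the replicate mean, cut at about 25% in these data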;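 also: 0% = plate neutral control median and 100% = total signal loss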
Target sequence (P42568 whole entry, looked up): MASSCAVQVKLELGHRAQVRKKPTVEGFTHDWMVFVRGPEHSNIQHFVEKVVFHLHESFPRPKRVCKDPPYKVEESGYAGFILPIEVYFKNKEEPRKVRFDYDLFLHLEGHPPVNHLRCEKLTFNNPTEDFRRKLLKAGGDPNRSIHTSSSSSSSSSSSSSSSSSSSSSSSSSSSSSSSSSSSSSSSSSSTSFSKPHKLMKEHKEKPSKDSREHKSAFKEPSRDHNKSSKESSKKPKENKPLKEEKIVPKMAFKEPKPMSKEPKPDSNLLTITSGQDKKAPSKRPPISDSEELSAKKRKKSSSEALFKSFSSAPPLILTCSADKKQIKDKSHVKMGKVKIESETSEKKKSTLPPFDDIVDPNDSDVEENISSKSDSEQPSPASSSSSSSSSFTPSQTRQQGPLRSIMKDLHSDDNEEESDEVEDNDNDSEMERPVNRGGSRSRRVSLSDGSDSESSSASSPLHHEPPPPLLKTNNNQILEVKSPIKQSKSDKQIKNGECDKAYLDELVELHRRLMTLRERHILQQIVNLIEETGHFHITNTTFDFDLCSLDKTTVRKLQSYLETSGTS
PGC1a acetyl inh – modulators of PGC1a acetylation; U2OS PGC1a acetylation, AlphaScreen anti-acetyl-lysine; with virally co-expressed GCN5 acetyltransferase; inhibition, % at 15.6 µM; hit rate 0.17% among 350,000;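 active = every replicate shows inhibition of at least 40%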;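 also: 0% = neutral control wells and 100% = positive control wells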
* = called active by the depositor; nt = not tested or not shown.

SMILES | EWS-Fli inh | PAX8 reporter | Xi reactivation | INS-1E GSIS act | MLL AF4-AF9 inh | PGC1a acetyl inh
CC1(C)SC2c3ccccc3C(=O)N2[C@@H]1C(=O)NC1CC1 (some centres undefined) | 1 | 11 | 0 | 42* | -2 | nt
C[C@@H]1CN([C@@H](C)CO)C(=O)c2cc(NC(=O)NC3CCCCC3)ccc2O[C@H]1CN(C)Cc1ccncc1 | -4 | -9 | 0 | 4 | nt | -2
CC(C)C(=O)Nc1ccc2c(c1)C(=O)N(C)[C@@H]1CC[C@H](CC(=O)NCc3ccccc3F)O[C@H]1CO2 | 4 | -4 | 0 | 6 | nt | -6
C[C@@H]1CN([C@H](C)CO)C(=O)c2cc(NS(=O)(=O)c3ccc(Cl)cc3)ccc2O[C@@H]1CN(C)S(=O)(=O)c1cn(C)cn1 | 3 | nt | -1 | 30 | -4 | -2
C/C(=N\NC(=O)COc1ccccc1-c1ccccc1)c1ccccn1 | 0 | 81* | 1 | 10 | 6 | 6
COc1ccc(S(=O)(=O)N2CC[C@@H]3[C@H]2c2cc(-c4cccc(C#N)c4)ccc2N[C@@H]3CO)cc1 | 4 | 20 | 0 | 11 | -3 | -20
O=C(Nc1ccc(-c2nc3ccccc3o2)cc1)c1ccc(N2CCOCC2)c([N+](=O)[O-])c1 | 16 | nt | nt | 2 | -5 | 6
C[C@H]1CCCCO[C@@H](CN(C)Cc2ccc(C(F)(F)F)cc2)[C@@H](C)CN([C@@H](C)CO)C(=O)c2cc(NS(=O)(=O)c3ccc(F)cc3)ccc2O1 | 17 | 96* | 0 | -12 | 1 | -1
CCOc1ccc(NCc2cccn2-c2nnc(N3CCC(C(=O)NCCCN4CC(C)CC(C)C4)CC3)s2)cc1 (centres undefined) | nt | 8 | 0 | -16 | 40* | nt
COC(=O)c1cccc(NC(=O)Nc2ccc(Cl)c(Cl)c2)c1 | 2 | nt | nt | -31 | 2 | 15
CCOC(=O)Nc1cccc(OCC(=O)Nc2ccc3c(c2)CCC3)c1 | -28 | -24 | 0 | 45* | -4 | -1
Cc1ccccc1Oc1cc(-n2ncc(Cl)c(Cl)c2=O)ncn1 | 42 | -20 | 7 | 34 | 0 | 69*
O=C(Cc1ccc(NC(=O)C2CCN(C(=O)C3CCCCC3)CC2)cc1)Nc1ccc(C(=O)N2CCOCC2)cc1 | 9 | 68* | 0 | 5 | 15 | -2
Cc1ncc(CSc2ccc(Cl)cc2)c(CO)c1O | -19 | -7 | 0 | -1 | -1 | 1
CC(C)CC#Cc1ccc2c(c1)O[C@@H](CN(C)Cc1ccccn1)[C@H](C)CN([C@H](C)CO)S2(=O)=O | 32 | 72* | 0 | -17 | 5 | 4
C(=N\N1CCN(Cc2ccccc2)CC1)/c1ccc(-c2ccccc2)cc1 | -8 | -25 | 0 | -8 | -4 | -9
COc1cc(/C=C2/CCC/C(=C\c3cc(O)c(OC)c(Cl)c3)C2=O)cc(Cl)c1O | nt | 81* | nt | nt | nt | -18
CCN(c1nc(N)c(C(=O)N=C(N)N)nc1Cl)C(C)C | 13 | 107* | 0 | 17 | 8 | nt
COc1cc(C)c2sc3ccccc3c(=O)c2c1NCCN(C)C | -7 | -2 | 0 | -9 | 45* | -10
C[C@H]1CN([C@@H](C)CO)C(=O)CCCn2nncc2CO[C@@H]1CN(C)C(=O)Nc1ccc(-c2cccs2)cc1 | -10 | 76* | 0 | -12 | 4 | -6
O=[N+]([O-])c1cc(Cl)c2cccnc2c1O | -12 | -22 | 0 | -24 | 0 | -12
CC(=O)N(C)C[C@@H]1[C@H](c2ccc(-c3ccccc3F)cc2)[C@H](CO)N1C(C)=O | 14 | nt | 0 | 4 | -2 | nt
O=C1C=C(O)c2cccc(O)c2C1=O | 9 | nt | nt | nt | 0 | 5
CC(=O)Cc1nsc(NC(=O)c2ccc(-c3cccc(Cl)c3)o2)n1 | -15 | -8 | 0 | 42* | 3 | -8
Cn1cc(C(=O)c2ccc(Cl)cc2Cl)cc1C(=O)N/N=C(\N)COc1ccc(Cl)cc1 | 25 | 70* | 0 | -39 | 9 | -15
